The record followed here is ChEMBL document CHEMBL4330057, “Second generation of diazachrysenes: Protection of Ebola virus infected mice and mechanism of action” (Eur J Med Chem, 2019).

The Papp A→B is the apparent permeability from the apical to the basolateral side of a cell layer. As usually defined, the solubility is the concentration that dissolves in the medium under given conditions. A higher solubility goes with much dissolved substance. For orientation: half-life means how long it takes for the measured level to halve.

One data set deals with Ebolavirus. As to the kind of experiment: Antiviral activity against Ebolavirus infected in mouse assessed as protection against viral infection at 10 mg/kg/day relative to control. Format: functional.
The nature of data set [1]: Drug uptake in C57Bl/6 mouse serum at 10 mg/kg/day, ip qd for 7 days measured on day 7 at 5 to 240 mins post dose by UHPLC/MS analysis. The class given is ADME, organism-based. The conditions noted are these: in vivo, read-out: Drug uptake.
A short description of data set [2]: Acute toxicity in C57Bl/6 mouse assessed as effect on appearance at 20 mg/kg/day, ip qd for 7 days measured twice daily for 28 days. Format: organism-based. Conditions: in vivo, 672 h. The essentials:
(§1)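 Six healthy mice received 20 mg/kg i.p. once daily for seven doses. Behaviour and appearance observed twice daily for 28 days after the last dose.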

The test system of data set [3] is Zaire ebolavirus. As to the kind of experiment: Antiviral activity against Ebolavirus Mayinga infected in Balb/c mouse assessed as protection against viral infection by measuring host survival at 10 mg/kg, ip administered 2 hrs prior to viral infection daily for 6 days and measured for 14 days relative to control. Format: functional, 1976.
Data set [4] deals with T1, Cytochrome P450 3A4 (Homo sapiens, UniProt P08684). As to the kind of experiment: Inhibition of CYP3A4 (unknown origin) using 7-benzyloxy-4-trifluoromethylcoumarin as substrate. Format: ADME. The essentials:
(§2)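 CYP IC50 was taken from the net fluorescent signal after incubation at 37 °C for a set time with active cytochrome P450 enzyme and a fluorescent probe substrate.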

A short description of data set [5]: Apparent permeability from apical to basolateral side in MDCK cells. Conditions: dog. Format: ADME, cell-based, Canis lupus familiaris. Summed up:
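Apparent permeability measured in MDCK cell monolayers, apical→basolateral and basolateral→apical directions, three biological replicates.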

Data set [6] has as its system Vesicular stomatitis virus. Briefly: Antiviral activity against VSV expressing GFP infected in human HeLa cells assessed as inhibition of viral infection at 0.1 uM pre-incubated for 2 hrs followed by viral infection and measured after 6 hrs by cell mask deep red staining based assay. The class given is functional, organism-based. Summed up: (§3)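 HeLa cells pretreated 2 h with compound, then infected with rVSV-EBOV-GP-GFP (8 h) or VSV-GFP (6 h), and stained with Cell Mask Deep Red. Relative inhibition = 1 minus (% GFP-expressing cells normalised to mock). Mean ± SD of three replicates, representative of three independent experiments.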

A short description of data set [7]: Solubility of the compound in deionized water. The class given is physicochemical.
Data set [8] can be described thus: Half life in human liver microsomes. The class given is ADME, Microsome. The essentials:
(§4)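 Substrate depletion with mouse or human liver microsomes, 1 h at 37 °C. Clearance (μL/min/mg) and half-life derived.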
(Microsomes from liver hold many membrane-bound enzymes, among them those of drug oxidation.)

The test system of data set [9] is Zaire ebolavirus. As to the kind of experiment: Antiviral activity against VSV pseudotyped Ebolavirus Mayinga expressing GFP infected in human HeLa cells assessed as inhibition of viral infection at 2 uM pre-incubated for 2 hrs followed by viral infection and measured after 8 hrs by cell mask deep red staining based assay. Format: functional, organism-based. The conditions noted are these: 1976. The essentials: as §3

Data set [10] is described as follows: Drug metabolism in C57Bl/6 mouse assessed as oxygenation metabolite formation at 20 mg/kg/day, ip qd for 7 days measured at 24 hrs post last dose by UHPLC/MS analysis. The class given is ADME, organism-based. Conditions: in vivo. The essentials:
(§5)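 Serum from two mice dosed 20 mg/kg/day i.p. taken 24 h after the last dose. Compound quantified by UHPLC/MS and screened for M+2, M+16, M-2 and M+32 products or combinations.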

Data set [11] is described as follows: Drug uptake in C57Bl/6 mouse serum at 20 mg/kg/day, ip qd for 7 days measured at 24 hrs post last dose by UHPLC/MS analysis. The class given is ADME, organism-based. The conditions noted are these: read-out: Drug uptake. The essentials:
as §5

For data set [12], the system named is Vesicular stomatitis virus. Briefly: Antiviral activity against VSV expressing GFP infected in human HeLa cells assessed as inhibition of viral infection at 2 uM pre-incubated for 2 hrs followed by viral infection and measured after 6 hrs by cell mask deep red staining based assay. Format: functional, organism-based. The essentials:
as §3

Data set [13] in a line: Half life in mouse liver microsomes. The class given is ADME, Microsome. The essentials:
as §4

Data set [14] in a line: Hepatotoxicity in 6 hrs post fertilized transgenic l-fabp:EGFP zebrafish embryo assessed as change in liver area index up to 30 uM up to 120 hrs post fertilization by fluorescence assay. Format: toxicity, Danio rerio. Conditions: in vivo. Summed up: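 Tg(l-fabp:EGFP) zebrafish embryos exposed from 6 hpf. At 120 hpf, liver area index (liver area/lateral body area) and liver fluorescence assessed by in vivo imaging.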

Data set [15] is described as follows: Acute toxicity in C57Bl/6 mouse assessed as effect on behavior at 20 mg/kg/day, ip qd for 7 days measured twice daily for 28 days. Format: organism-based. The conditions noted are these: in vivo, 672 h. Summed up:
as §1

The nature of data set [16]: Clearance in human liver microsomes after 1 hr. Format: ADME, Microsome. Conditions: read-out: CLH. Summed up:
as §4

Data set [17] can be described thus: Stability in plasma (unknown origin) after 1 hr at 37 degC. Conditions: read-out: Stability. Format: ADME, cell-free. The essentials:
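Compound was incubated in plasma for 1 h at 37 °C, and the percent remaining was reported.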

The subject of data set [18] is Zaire ebolavirus. Briefly: Antiviral activity against VSV pseudotyped Ebolavirus Mayinga expressing GFP infected in human HeLa cells assessed as inhibition of viral infection up to 50 uM pre-incubated for 2 hrs followed by viral infection and measured after 8 hrs by high content imaging analysis. The class given is functional, organism-based. The conditions noted are these: 1976. Summed up:
as §3

Another data set has as its target Cytochrome P450 2C19 (Homo sapiens, UniProt P33261). Briefly: Inhibition of CYP2C19 (unknown origin) using CEC as substrate. Format: ADME. The essentials:
as §2

Data set [19] deals with T1, Cytochrome P450 3A4. As to the kind of experiment: Inhibition of CYP3A4 (unknown origin) using 7-benzyloxyquinoline as substrate. Format: ADME. The essentials: as §2
Data set [20] can be described thus: Drug metabolism in C57Bl/6 mouse assessed as reduction metabolite formation at 20 mg/kg/day, ip qd for 7 days measured at 24 hrs post last dose by UHPLC/MS analysis. Format: ADME, organism-based. The conditions noted are these: in vivo. Summed up:
as §5

Data set [21] deals with Zaire ebolavirus. As to the kind of experiment: Antiviral activity against Ebolavirus Mayinga infected in Balb/c mouse assessed as protection against viral infection at 1 to 5 mg/kg, ip administered 2 hrs prior to viral infection daily for 6 days and measured for 14 days relative to control. The class given is functional, 1976.
Data set [22] concerns Vesicular stomatitis virus. As to the kind of experiment: Antiviral activity against VSV expressing GFP infected in human HeLa cells assessed as inhibition of viral infection at 50 uM pre-incubated for 2 hrs followed by viral infection and measured after 6 hrs by cell mask deep red staining based assay. The class given is functional, organism-based. Summed up:
as §3

Activity calls are given as the source filed them. The calls are words filed in the database; no cut-off is given here.

T1 sequence (P08684 whole entry): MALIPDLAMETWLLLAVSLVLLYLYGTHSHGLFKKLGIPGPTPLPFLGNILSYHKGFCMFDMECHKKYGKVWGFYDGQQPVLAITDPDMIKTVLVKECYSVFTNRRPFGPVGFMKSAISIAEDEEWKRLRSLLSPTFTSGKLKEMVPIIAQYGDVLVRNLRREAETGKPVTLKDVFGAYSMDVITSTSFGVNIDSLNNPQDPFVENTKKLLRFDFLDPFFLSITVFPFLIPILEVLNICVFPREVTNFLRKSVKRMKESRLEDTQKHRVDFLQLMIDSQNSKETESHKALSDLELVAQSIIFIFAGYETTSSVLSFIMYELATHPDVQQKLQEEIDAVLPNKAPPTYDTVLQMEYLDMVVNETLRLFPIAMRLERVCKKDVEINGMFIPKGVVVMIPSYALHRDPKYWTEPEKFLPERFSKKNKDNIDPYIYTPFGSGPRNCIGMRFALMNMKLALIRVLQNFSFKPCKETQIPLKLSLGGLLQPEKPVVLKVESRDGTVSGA
Cytochrome P450 2C19, sequence (P33261 whole entry): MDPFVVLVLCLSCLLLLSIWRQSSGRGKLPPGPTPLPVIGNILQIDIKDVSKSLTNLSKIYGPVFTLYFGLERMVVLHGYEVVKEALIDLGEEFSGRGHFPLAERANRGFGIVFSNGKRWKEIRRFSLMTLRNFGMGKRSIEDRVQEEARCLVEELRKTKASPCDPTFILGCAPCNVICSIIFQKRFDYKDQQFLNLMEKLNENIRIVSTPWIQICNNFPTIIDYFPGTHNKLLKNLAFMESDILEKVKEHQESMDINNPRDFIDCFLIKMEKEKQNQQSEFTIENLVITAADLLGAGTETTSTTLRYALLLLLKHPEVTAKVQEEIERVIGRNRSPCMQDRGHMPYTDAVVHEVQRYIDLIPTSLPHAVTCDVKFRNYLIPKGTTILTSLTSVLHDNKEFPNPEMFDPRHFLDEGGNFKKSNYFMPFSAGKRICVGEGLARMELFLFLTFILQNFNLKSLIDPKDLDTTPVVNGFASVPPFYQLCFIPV

Regarding `Cl.Cl.Cl.Cl.c1cc(NCCN2CCOCC2)c2ccc3c(ccc4c(NCCN5CCOCC5)ccnc43)c2n1`, the Activity in the data set with Ebolavirus came out at 90%. The concentration in data set [1] lay in the range of 460 to 650 nM.
Regarding `Cl.Cl.Cl.Cl.c1cc(NCCCCN2CCOCC2)c2ccc3c(ccc4c(NCCN5CCOCC5)ccnc43)c2n1`, the Activity entry in [2] is recorded as “Non-Toxic”; with Zaire ebolavirus [3] it was 100%; in data set [14] it was “Non-Toxic”; in [15], “Non-Toxic”; in the data set on Zaire ebolavirus [21], 50%. For the same compound, the INH on Cytochrome P450 3A4 [4], on Cytochrome P450 2C19 and at Cytochrome P450 3A4 [19] was greater than 10 µM in each case. Moreover, the Papp A→B in data set [5] fell in the range of 39.3 to 67.2 ×10⁻⁶ cm/s. Moreover, the outcome in data set [6] and in [12] was inactive. The solubility in data set [7] is no less than 25 mg/mL. Moreover, the half-life in [8] is 42.1 min; in data set [13] it was 62.1 min. Besides, the result (with Zaire ebolavirus [9]; in the data set with Zaire ebolavirus [18]; in [22]) was Active. In addition, the Drug metabolism entry in data set [10] and in [20] was “Metabolite_Notdetected” in each case. Moreover, the concentration at 24 h in data set [11] is 350 to 1200 nM. The microsomal CLint in [16] worked out at 32.9 µL/min/mg. The remaining at 1 h in data set [17] came out at 60%.
